Measurements from ChEMBL document CHEMBL4813970, “Design, synthesis and evaluation of novel dimethylamino chalcone-O-alkylamines derivatives as potential multifunctional agents against Alzheimer's disease” (Eur J Med Chem, 2021).

Legend:
[1] = target: T1, Amyloid-beta precursor protein (Homo sapiens, UniProt P05067); experiment: Inhibition of self-induced amyloid beta (1 to 42) (unknown origin) aggregation at 25 uM by T-fluorescence assay relative to control
How it was run: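 Self-induced Aβ1-42 aggregation measured by ThT fluorescence, excitation 446 nm and emission 490 nm. Compound and Aβ1-42 each at 25 μM. Run in triplicate. Values are mean of three independent experiments.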

[2] = target: T2, Amine oxidase [flavin-containing] A (Homo sapiens, UniProt P21397); experiment: Inhibition of human recombinant MAO-A by multimode plate reader assay
T2 sequence (P21397 whole entry): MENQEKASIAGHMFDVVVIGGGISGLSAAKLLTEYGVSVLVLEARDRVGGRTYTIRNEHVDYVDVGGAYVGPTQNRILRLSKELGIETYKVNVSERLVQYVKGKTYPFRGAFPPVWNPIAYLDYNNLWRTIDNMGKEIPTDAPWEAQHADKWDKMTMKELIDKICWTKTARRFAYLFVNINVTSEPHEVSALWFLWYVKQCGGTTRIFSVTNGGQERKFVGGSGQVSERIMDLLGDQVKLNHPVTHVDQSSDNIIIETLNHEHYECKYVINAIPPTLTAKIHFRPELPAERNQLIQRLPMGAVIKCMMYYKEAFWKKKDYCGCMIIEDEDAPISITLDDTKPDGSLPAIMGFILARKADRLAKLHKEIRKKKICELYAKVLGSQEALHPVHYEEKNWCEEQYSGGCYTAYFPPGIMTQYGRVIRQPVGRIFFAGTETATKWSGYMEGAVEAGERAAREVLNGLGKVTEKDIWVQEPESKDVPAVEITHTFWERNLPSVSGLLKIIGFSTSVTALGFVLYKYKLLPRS

Acetylcholinesterase [3] = target: Acetylcholinesterase (Electrophorus electricus, UniProt O42275); experiment: Inhibition of electric eel AChE using acetylthiocholine iodide as substrate by Ellman's method
Butyrylcholinesterase = Butyrylcholinesterase (Rattus norvegicus, UniProt Q9JKC1); experiment: Inhibition of rat serum BuChE by Ellman's method
[4] = target: T3, Amine oxidase [flavin-containing] B (Homo sapiens, UniProt P27338); experiment: Inhibition of human recombinant MAO-B by multimode plate reader assay
T3 sequence (P27338 whole entry): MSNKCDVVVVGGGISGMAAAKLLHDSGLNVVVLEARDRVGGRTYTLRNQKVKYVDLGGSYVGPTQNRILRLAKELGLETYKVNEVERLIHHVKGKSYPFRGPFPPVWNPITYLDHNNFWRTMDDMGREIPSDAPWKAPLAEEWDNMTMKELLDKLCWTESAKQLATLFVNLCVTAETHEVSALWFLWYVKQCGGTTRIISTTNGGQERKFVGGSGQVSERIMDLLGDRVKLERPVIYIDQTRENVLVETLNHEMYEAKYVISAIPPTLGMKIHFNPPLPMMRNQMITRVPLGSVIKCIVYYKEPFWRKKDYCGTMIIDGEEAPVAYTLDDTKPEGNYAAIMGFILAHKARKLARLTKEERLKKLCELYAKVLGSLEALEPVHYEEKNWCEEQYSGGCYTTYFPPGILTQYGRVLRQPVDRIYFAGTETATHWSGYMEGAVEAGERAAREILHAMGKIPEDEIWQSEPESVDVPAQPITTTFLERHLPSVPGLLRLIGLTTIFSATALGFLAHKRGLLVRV

Homo sapiens = species on record: Homo sapiens; experiment: Selectivity index, ratio of IC50 for recombinant human MAO-A to IC50 for recombinant human MAO-B
How it was run: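 Selectivity index taken as IC50(hMAO-A)/IC50(hMAO-B). IC50 values are mean ± SEM from three experiments.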

[5] = Antioxidant activity of compound assessed as trolox equivalent antioxidant capacity by ORAC-FL assay; format: functional
Acetylcholinesterase [6] = target: T4, Acetylcholinesterase (Rattus norvegicus, UniProt P37136); experiment: Inhibition of rat cortex homogenate acetylcholinesterase by Ellman's method
T4 sequence (P37136 whole entry): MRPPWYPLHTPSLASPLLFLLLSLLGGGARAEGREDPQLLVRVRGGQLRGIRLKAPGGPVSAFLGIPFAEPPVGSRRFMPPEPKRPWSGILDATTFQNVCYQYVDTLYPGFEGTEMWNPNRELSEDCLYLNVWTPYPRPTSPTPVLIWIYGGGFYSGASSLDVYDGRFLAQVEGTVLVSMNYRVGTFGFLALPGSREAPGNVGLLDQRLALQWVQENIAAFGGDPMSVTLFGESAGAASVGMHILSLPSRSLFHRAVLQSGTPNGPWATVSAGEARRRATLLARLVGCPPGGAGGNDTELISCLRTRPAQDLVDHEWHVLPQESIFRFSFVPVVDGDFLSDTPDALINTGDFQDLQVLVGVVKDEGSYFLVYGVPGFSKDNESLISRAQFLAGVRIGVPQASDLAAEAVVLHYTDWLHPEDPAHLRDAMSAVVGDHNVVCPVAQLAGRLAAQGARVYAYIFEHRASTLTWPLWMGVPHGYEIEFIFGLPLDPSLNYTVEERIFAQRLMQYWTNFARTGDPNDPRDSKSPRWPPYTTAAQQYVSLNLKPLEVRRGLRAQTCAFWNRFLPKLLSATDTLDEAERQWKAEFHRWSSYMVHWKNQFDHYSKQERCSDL

[7] = target: T1, Amyloid-beta precursor protein; experiment: Disaggregation of Cu2+ induced amyloid beta (1 to 42 residues) (unknown origin) aggregation at 25 uM by thioflavin-T fluorescence method relative to control
[8] = target: T1, Amyloid-beta precursor protein; experiment: Disaggregation of self-induced amyloid beta (1 to 42) (unknown origin) at 25 uM measured by Thioflavin T based fluorometric assay relative to control
[9] = target: T1, Amyloid-beta precursor protein; experiment: Inhibition of self-induced amyloid beta (1 to 42) (unknown origin) aggregation by T-fluorescence assay relative to control
How it was run: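 IC50 by ThT fluorescence (excitation 446 nm, emission 490 nm). Computed only where inhibition of self-induced Aβ1-42 aggregation at 25 μM exceeded 90%. Triplicate; mean of three independent experiments.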

[10] = target: T1, Amyloid-beta precursor protein; experiment: Inhibition of Cu2+ induced amyloid beta (1 to 42 residues) (unknown origin) aggregation at 25 uM by thioflavin-T fluorescence method relative to control

T1 sequence (P05067 whole entry): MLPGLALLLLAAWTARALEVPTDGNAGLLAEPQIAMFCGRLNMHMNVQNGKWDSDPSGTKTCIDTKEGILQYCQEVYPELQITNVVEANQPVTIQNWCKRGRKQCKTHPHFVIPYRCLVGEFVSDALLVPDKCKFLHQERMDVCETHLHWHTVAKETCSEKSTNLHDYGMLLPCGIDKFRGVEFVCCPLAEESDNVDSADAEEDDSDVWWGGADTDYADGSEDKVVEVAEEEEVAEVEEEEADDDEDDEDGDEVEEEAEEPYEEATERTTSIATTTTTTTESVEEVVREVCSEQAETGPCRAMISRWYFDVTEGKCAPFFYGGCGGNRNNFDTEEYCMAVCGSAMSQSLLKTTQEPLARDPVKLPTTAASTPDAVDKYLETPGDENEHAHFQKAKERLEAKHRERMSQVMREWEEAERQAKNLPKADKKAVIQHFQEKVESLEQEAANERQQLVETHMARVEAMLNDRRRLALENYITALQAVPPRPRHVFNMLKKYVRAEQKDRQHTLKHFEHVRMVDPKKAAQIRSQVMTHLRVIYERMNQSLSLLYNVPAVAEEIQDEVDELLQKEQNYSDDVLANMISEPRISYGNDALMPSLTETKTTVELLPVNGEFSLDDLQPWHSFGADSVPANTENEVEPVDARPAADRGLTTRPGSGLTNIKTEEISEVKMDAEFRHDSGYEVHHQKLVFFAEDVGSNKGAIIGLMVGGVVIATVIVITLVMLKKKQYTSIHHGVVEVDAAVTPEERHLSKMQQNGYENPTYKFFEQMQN
Sequence of Acetylcholinesterase (Electrophorus electricus, UniProt O42275) (O42275 whole entry): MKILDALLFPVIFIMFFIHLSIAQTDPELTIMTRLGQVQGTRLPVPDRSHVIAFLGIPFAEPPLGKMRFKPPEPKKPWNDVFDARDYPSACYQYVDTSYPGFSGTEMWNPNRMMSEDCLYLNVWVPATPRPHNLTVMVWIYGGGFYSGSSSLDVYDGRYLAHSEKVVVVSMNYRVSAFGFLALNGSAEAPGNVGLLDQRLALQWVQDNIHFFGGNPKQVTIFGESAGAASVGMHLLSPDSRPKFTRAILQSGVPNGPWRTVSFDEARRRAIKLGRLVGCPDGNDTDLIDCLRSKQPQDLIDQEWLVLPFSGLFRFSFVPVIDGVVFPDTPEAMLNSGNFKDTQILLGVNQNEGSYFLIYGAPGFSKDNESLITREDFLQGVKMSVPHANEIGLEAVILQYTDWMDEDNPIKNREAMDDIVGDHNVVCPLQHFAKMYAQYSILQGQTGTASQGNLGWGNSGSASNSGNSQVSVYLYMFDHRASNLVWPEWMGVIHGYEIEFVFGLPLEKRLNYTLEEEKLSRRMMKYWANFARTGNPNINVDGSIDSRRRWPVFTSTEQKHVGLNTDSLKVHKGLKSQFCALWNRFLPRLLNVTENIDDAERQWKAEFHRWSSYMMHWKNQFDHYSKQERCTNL
Sequence of Butyrylcholinesterase (Q9JKC1 whole entry): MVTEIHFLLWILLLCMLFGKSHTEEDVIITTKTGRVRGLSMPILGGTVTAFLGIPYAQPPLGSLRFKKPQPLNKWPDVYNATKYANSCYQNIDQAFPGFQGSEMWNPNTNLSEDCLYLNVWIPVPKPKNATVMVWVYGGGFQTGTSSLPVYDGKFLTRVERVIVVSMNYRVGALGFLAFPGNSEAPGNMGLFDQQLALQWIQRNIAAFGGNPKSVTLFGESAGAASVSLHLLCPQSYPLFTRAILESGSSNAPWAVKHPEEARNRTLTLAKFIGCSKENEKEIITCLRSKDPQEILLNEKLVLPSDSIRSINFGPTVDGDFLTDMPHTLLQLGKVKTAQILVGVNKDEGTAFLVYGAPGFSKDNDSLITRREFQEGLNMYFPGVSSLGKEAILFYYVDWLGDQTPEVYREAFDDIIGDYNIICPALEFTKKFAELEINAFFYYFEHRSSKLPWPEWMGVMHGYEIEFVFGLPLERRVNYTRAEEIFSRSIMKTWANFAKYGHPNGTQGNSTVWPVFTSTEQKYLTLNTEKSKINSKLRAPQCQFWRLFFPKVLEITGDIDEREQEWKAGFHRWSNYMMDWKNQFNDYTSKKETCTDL

Row | Structure (SMILES) | inhibition [1] | IC50 [2] | IC50 (Acetylcholinesterase [3]) | IC50 (Butyrylcholinesterase) | IC50 [4] | Selectivity Index (Homo sapiens) | Activity [5] | IC50 (Acetylcholinesterase [6]) | Activity [7] | Activity [8] | IC50 ([9]; read-out: IC50) | inhibition [10] | IC50 [9]
1 | COc1ccc(C(=O)/C=C/c2ccc(N(C)C)cc2)c(O)c1 | 59.7% | 7.62 µM | > 500 µM | > 500 µM | 0.21 µM | 36.3 | 1.2 | > 500 µM | – | – | – | – | –
2 | CCN(CCCCOc1ccc(C(=O)/C=C/c2ccc(N(C)C)cc2)c(O)c1)Cc1ccccc1 | – | 77.3 µM | 4.3 µM | 202 µM | 8.9 µM | 8.7 | 1.5 | 1.39 µM | 82.1% | 97.2% | 3.78 µM | 93.9% | –
3 | CN(C)c1ccc(/C=C/C(=O)c2ccc(N(C)C)cc2O)cc1 | 64.3% | 47.9 µM | > 500 µM | > 500 µM | 12.1 µM | 4 | 1.7 | > 500 µM | – | – | – | – | –
4 | CCN(CC)CCCOc1ccc(C(=O)/C=C/c2ccc(N(C)C)cc2)c(O)c1 | 64.1% | 47.1 µM | 1.35 µM | > 500 µM | 4.1 µM | 11.5 | 1.2 | 2.25 µM | – | – | – | – | –
5 | CCN(CCCCOc1ccc(/C=C/C(=O)c2ccc(N(C)C)cc2O)cc1)Cc1ccccc1N(C)C | 75.8% | 12.3 µM | 3.02 µM | > 500 µM | 4.3 µM | 2.9 | 1.5 | – | – | – | – | – | –
6 | CCN(CCCOc1ccc(C(=O)/C=C/c2ccc(N(C)C)cc2)c(O)c1)Cc1ccccc1OC | – | 26.3 µM | 5.3 µM | > 500 µM | 10.8 µM | 2.4 | 1.5 | 0.63 µM | 74.8% | 98.1% | 3.56 µM | 95.2% | –
7 | CCN(CCCCOc1ccc(C(=O)/C=C/c2ccc(N(C)C)cc2)c(O)c1)Cc1ccccc1OC | – | 27.5 µM | 4.12 µM | > 500 µM | 1.1 µM | 25 | 1.4 | 0.65 µM | 73% | 99.7% | 1.48 µM | 91.9% | –
8 | CCN(CCCOc1ccc(C(=O)/C=C/c2ccccc2)c(O)c1)Cc1ccccc1N(C)C | 23% | 67.8 µM | 2 µM | > 500 µM | 0.8 µM | 84.4 | 1.3 | 0.31 µM | – | – | – | – | –
9 | CCN(CCCCCCOc1ccc(C(=O)/C=C/c2ccc(N(C)C)cc2)c(O)c1)Cc1ccccc1N(C)C | – | 37.8 µM | 2.44 µM | 422 µM | 2.1 µM | 18 | 2 | 0.31 µM | 83.4% | 87.9% | 1.03 µM | 96.5% | –
10 | COc1ccc(/C=C/C(=O)c2ccc(N(C)C)cc2O)cc1 | 36.1% | 42.5 µM | > 500 µM | > 500 µM | 13.3 µM | 3.2 | 1.5 | > 500 µM | – | – | – | – | –
11 | CCN(CCCOc1ccc(C(=O)/C=C/c2ccc(N(C)C)cc2)c(O)c1)Cc1ccc(N(C)C)cc1 | – | 57.5 µM | 6.21 µM | > 500 µM | 13.7 µM | 4.2 | 1.3 | 2.47 µM | 77.6% | 73.7% | 1.32 µM | 95% | –
12 | CCN(CCCCCCOc1ccc(C(=O)/C=C/c2ccc(N(C)C)cc2)c(O)c1)Cc1ccccc1OC | – | 54.3 µM | 5.17 µM | > 500 µM | 0.7 µM | 77.6 | 1.4 | 0.56 µM | 85.6% | 92.6% | 1.49 µM | 93.2% | –
13 | CCN(CCCOc1ccc(C(=O)/C=C/c2ccc(N(C)C)cc2)c(O)c1)Cc1ccccc1 | – | 82.6 µM | 5.06 µM | > 500 µM | 13.1 µM | 6.3 | 1.6 | 1.44 µM | 73.8% | 97.5% | 1.68 µM | 91.9% | –
14 | CCN(CCCOc1ccc(C(=O)/C=C/c2ccc(N(C)C)cc2)c(O)c1)Cc1ccccc1N(C)C | – | 23.6 µM | 1.59 µM | 339 µM | 3.2 µM | 7.4 | 2.1 | 0.21 µM | 89.5% | 96.6% | 1.27 µM | 94.8% | –
15 | COc1cc2c(cc1OC)C(=O)C(CC1CCN(Cc3ccccc3)CC1)C2 (configuration not stated) [DONEPEZIL] | – | – | – | – | – | – | – | – | – | – | – | – | Not Active
16 | CCN(CCCCCCOc1ccc(C(=O)/C=C/c2ccc(N(C)C)cc2)c(O)c1)Cc1ccc(N(C)C)cc1 | – | 53.6 µM | 7.95 µM | > 500 µM | 2.3 µM | 23.3 | 1.4 | 1.37 µM | 84.4% | 95% | 1.38 µM | 95.6% | –
17 | CCN(CCCCCCOc1ccc(C(=O)/C=C/c2ccc(N(C)C)cc2)c(O)c1)Cc1ccccc1 | – | 31.6 µM | 3.59 µM | > 500 µM | 2.1 µM | 15 | 1.4 | 4 µM | 88.3% | 84.4% | 3.17 µM | 91% | –
18 | CCN(CCCCOc1ccc(C(=O)/C=C/c2ccc(N(C)C)cc2)c(O)c1)Cc1ccc(N(C)C)cc1 | – | 17.2 µM | 1.96 µM | 68.9 µM | 2.4 µM | 7.2 | 1.5 | 1.35 µM | 78.8% | 91.6% | 2.1 µM | 91.7% | –
19 | CCN(CCCCOc1ccc(/C=C/C(=O)c2ccc(N(C)C)cc2O)cc1)Cc1ccccc1OC | 70.1% | 9.2 µM | 1.63 µM | > 500 µM | 4.6 µM | 2 | 1.6 | 0.71 µM | – | – | – | – | –
